Experimental data published in ChEMBL document CHEMBL2401732, “Evaluation of adenine as scaffold for the development of novel P2X3 receptor antagonists” (Eur J Med Chem, 2013).
Changes are numbered by the printed parent chain. Calls of active or inactive are those of the source. No cut-off for these calls is given here.

Assays:
[1] = molecular target: T1, P2X purinoceptor 3 (Rattus norvegicus) (UniProt P49654); assay: Antagonist activity at rat recombinant P2X3 receptor expressed in HEK293T cells assessed as desensitization of alpha,beta-methyleneATP-induced current at 100 uM after 20 secs by patch clamp technique; type: cell-based; settings: HEK-293T
T1 sequence (whole entry): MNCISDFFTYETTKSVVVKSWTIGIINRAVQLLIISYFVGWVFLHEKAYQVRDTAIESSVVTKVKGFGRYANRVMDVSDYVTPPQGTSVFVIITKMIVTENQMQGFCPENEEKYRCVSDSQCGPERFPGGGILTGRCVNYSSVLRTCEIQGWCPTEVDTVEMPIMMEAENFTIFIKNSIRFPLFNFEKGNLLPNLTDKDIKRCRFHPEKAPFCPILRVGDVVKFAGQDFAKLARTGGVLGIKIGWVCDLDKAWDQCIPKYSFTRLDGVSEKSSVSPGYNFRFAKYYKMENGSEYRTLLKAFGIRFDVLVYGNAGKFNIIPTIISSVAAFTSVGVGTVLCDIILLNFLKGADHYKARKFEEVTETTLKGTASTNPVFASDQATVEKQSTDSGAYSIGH
Outline: (§1)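 HEK 293T cells transiently co-transfected by calcium phosphate with pEGFP and pcDNA3-P2X3 (rat or human, 1:1), used 24 or 48 h later. GFP-positive cells whole-cell clamped at -60 mV, room temperature, CsCl pipette solution, HEPES-buffered bath pH 7.4. Control response averaged over ≥3 pulses of 100 μM α,β-meATP (2 s, 5 min apart). Compound applied 20 s before agonist. Screening at 100 μM, then 100–0.3 μM. Peak % inhibition computed; Hill fits of dose–inhibition data, n = 6–14 cells.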

[2] = molecular target: T1, P2X purinoceptor 3 (Rattus norvegicus); assay: Antagonist activity at rat recombinant P2X3 receptor expressed in HEK293T cells assessed as desensitization of alpha,beta-methyleneATP-induced current at 10 uM after 20 secs by patch clamp technique; type: cell-based; settings: HEK-293T; outline: as §1
P2X purinoceptor 3 = molecular target: T2, P2X purinoceptor 3 (Rattus norvegicus, UniProt P49654); assay: Antagonist activity at rat recombinant P2X3 receptor expressed in HEK293T cells assessed as desensitization of alpha,beta-methyleneATP-induced current after 20 secs by patch clamp technique; type: cell-based, HEK-293T; outline: as §1
T2 sequence (P49654 whole entry): T1 sequence (whole entry)

[3] = molecular target: T1, P2X purinoceptor 3 (Rattus norvegicus); assay: Antagonist activity at rat recombinant P2X3 receptor expressed in HEK293T cells assessed as desensitization of alpha,beta-methyleneATP-induced current at 1 uM after 20 secs by patch clamp technique; type: cell-based; settings: HEK-293T; outline: as §1
[4] = molecular target: T1, P2X purinoceptor 3 (Rattus norvegicus); assay: Antagonist activity at rat recombinant P2X3 receptor expressed in HEK293T cells assessed as desensitization of alpha,beta-methyleneATP-induced current at 100 uM after 6 mins of compound wash out by patch clamp technique; type: cell-based; settings: HEK-293T
Outline: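 Rat P2X3 in transfected HEK 293T cells, whole-cell clamp at -60 mV. After 20 s compound application and a 2 s pulse of 100 μM α,β-meATP, the cell was washed for 6 min. Recovery was assessed as the peak current to a repeat agonist pulse, compared with the control peak.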

[5] = molecular target: T1, P2X purinoceptor 3 (Rattus norvegicus); assay: Antagonist activity at rat recombinant P2X3 receptor expressed in HEK293T cells assessed as desensitization of alpha,beta-methyleneATP-induced current at 0.3 uM after 20 secs by patch clamp technique; type: cell-based; settings: HEK-293T; outline: as §1
[6] = molecular target: T1, P2X purinoceptor 3 (Rattus norvegicus); assay: Antagonist activity at rat recombinant P2X3 receptor expressed in HEK293T cells assessed as desensitization of alpha,beta-methyleneATP-induced current at 100 uM after 20 secs by patch clamp technique relative to control; type: cell-based; design: scale not given: the % may be the effect or the level left; settings: HEK-293T; outline: as §1
[7] = molecular target: T3, P2X purinoceptor 3 (Mus musculus) (UniProt Q3UR32); assay: Antagonist activity at P2X3 receptor in C57Bl/6 wild type mouse trigeminal ganglion sensory neurons assessed as desensitization of alpha,beta-methyleneATP-induced current at 1 uM after 20 secs by patch clamp technique; type: tissue-based
T3 sequence (whole entry): T1 sequence (whole entry) with L144R, R202K, A377T
Outline: (§2)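 Native P2X3 in trigeminal ganglion neurons from C57Bl/6 mice (P10–14), dissociated with trypsin/collagenase/DNAse at 37 °C for 12 min and cultured 24 h. Small/medium neurons whole-cell voltage clamped at -60 mV, room temperature. Pipette KCl-based with ATP–Mg/GTP–Li, pH 7.2. Compound superfused 20 s, then 2 s pulse of 100 μM α,β-meATP. % inhibition = 100×(1−I2/I1) from peak currents.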

[8] = molecular target: T3, P2X purinoceptor 3 (Mus musculus); assay: Antagonist activity at P2X3 receptor in C57Bl/6 wild type mouse trigeminal ganglion sensory neurons assessed as desensitization of alpha,beta-methyleneATP-induced current at 100 uM after 20 secs by patch clamp technique; type: tissue-based; outline: as §2
[9] = molecular target: T4, P2X purinoceptor 3 (Homo sapiens) (UniProt P56373); assay: Antagonist activity at human recombinant P2X3 receptor expressed in HEK293T cells assessed as desensitization of alpha,beta-methyleneATP-induced current at 100 uM after 20 secs by patch clamp technique; type: cell-based; settings: HEK-293T, 1 uM, in the assay text read “at 1 uM” for “at 100 uM”; outline: as §1
T4 sequence (whole entry): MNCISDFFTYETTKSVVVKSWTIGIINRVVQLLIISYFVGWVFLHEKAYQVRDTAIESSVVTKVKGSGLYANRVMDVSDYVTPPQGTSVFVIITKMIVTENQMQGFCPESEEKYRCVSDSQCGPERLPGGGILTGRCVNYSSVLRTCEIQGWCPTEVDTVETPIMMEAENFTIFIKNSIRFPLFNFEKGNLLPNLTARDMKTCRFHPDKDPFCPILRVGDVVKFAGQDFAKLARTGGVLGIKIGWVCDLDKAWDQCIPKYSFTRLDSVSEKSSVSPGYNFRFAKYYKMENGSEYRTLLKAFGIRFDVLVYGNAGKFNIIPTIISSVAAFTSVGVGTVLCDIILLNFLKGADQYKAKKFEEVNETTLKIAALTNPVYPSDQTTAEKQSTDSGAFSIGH

| SMILES | inhibition [1] | inhibition [2] | IC50 (P2X purinoceptor 3) | inhibition [3] | inhibition [5] | also measured |
| --- | --- | --- | --- | --- | --- | --- |
| COc1cc(Cn2cnc3nc(N)nc(Cl)c32)c(C(C)C)cc1OC | 19% | – | – | – | – | – |
| COc1cc(C(C)C)c(Cn2cnc3nc(N)nc(N)c32)cc1I | – | 43% | – | – | – | – |
| COc1cc(C(C)C)c(Cn2cnc3c(OC)nc(N)nc32)cc1I | 50% | – | – | – | – | – |
| COc1cc(Cn2cnc3c(N)nc(N)nc32)c(C(C)C)cc1OC | 82% | 36% | 18.6 µM | 8% | – | Activity [4]: inactive |
| COc1cc(C(C)C)c(Cn2cnc3c(N)nc(N)nc32)cc1I | 93% | 78% | 2.23 µM | 35% | 23% | – |
| CNc1nc(N)nc2c1ncn2Cc1cc(OC)c(OC)cc1C(C)C | 71% | – | – | – | – | – |
| COc1cc(Cn2cnc3c(Cl)nc(N)nc32)c(C(C)C)cc1OC | 27% | – | – | – | – | Activity [6]: 6% |
| COc1cc(Cn2cnc3nc(N)nc(N)c32)c(C(C)C)cc1OC | 23% | – | – | – | – | – |
| CNc1nc(N)nc2c1ncn2Cc1cc(I)c(OC)cc1C(C)C | 98% | 76% | 1.74 µM | 41% | 22% | inhibition [7]: 37%; inhibition [8]: Active; inhibition [9]: 29%; Activity [4]: inactive |
| COc1cc(C(C)C)c(Cn2cnc3c(NC4CCCC4)nc(N)nc32)cc1I | 58% | 60% | – | 51% | 45% | – |
